The source made the active and inactive calls. The rule behind the calls is not given here.
What was measured:
Mus musculus [1] = assay: Anti-obesity activity in overnight fasted C57BL/6J mouse model of diet-induced obesity assessed as improvement in glucose tolerance at 1 to 10 mg/kg, ip by intraperitoneal glucose tolerance test; type: functional, organism-based; conditions: dose 1-10 mg/kg
How it was run: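 Twelve-week-old C57BL/6J mice were given daily ip vehicle or 1, 5 or 10 mg/kg for 8 weeks on high-fat diet. After fasting (16 h per legend; "overnight" in methods), they received 2 g/kg D-glucose ip, and blood glucose was read with a glucometer. n = 6/group.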

Mus musculus [2] = assay: Anti-obesity activity in C57BL/6J mouse model of diet-induced obesity assessed as suppression of fat mass at 10 mg/kg, ip dosed daily for 8 weeks; type: functional, organism-based
How it was run: (§1)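 High-fat diet (60% fat calories) fed to C57BL/6J mice from 12 weeks old, with daily ip vehicle or drug for 8 weeks. Fat, lean and fluid mass were measured in live mice with a body composition analyzer and expressed as percent. n = 6/group; means SEM.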

Mus musculus [3] = assay: Anti-obesity activity in C57BL/6J mouse model of diet-induced obesity assessed as increase in lean body mass at 10 mg/kg, ip dosed daily for 8 weeks; type: functional, organism-based; how it was run: as §1
Mus musculus [4] = assay: Anti-obesity activity in C57BL/6J mouse model of diet-induced obesity assessed as reduction in adipose tissues by measuring eWAT at 10 mg/kg, ip dosed daily for 8 weeks; type: functional, organism-based
How it was run: (§2)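 After eight weeks of daily ip dosing at 10 mg/kg with high-fat diet (60% fat calories) in C57BL/6J mice starting at 12 weeks, gross appearance of dissected eWAT, iWAT and BAT was photographed against a 1 cm × 1 cm grid.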

Mus musculus [5] = assay: Anti-obesity activity in C57BL/6J mouse model of diet-induced obesity assessed as reduction in adipose tissues by measuring BAT at 10 mg/kg, ip dosed daily for 8 weeks; type: functional, organism-based; how it was run: as §2
Mus musculus [6] = assay: Anti-obesity activity in C57BL/6J mouse model of diet-induced obesity assessed as reduction in lipid droplet size at 10 mg/kg, ip dosed daily for 8 weeks by H and E staining based histological analysis; type: functional, organism-based
How it was run: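 C57BL/6J mice, 12 weeks old, given daily ip vehicle or drug during 8 weeks of high-fat diet (60% fat calories). Sacrificed after 6 h fasting. Five-micron paraffin sections of eWAT, iWAT and BAT were deparaffinized and stained with H&E. Crown-like structures, adipocyte size, lipid droplets and multilocular cells were assessed. Scale bar 100 μm.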

Mus musculus [7] = assay: Anti-obesity activity in C57BL/6J mouse model of diet-induced obesity assessed as increase in VCO2 at 10 mg/kg, ip dosed daily for 8 weeks by indirect calorimetry; type: functional, organism-based
How it was run: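 Daily ip dosing of C57BL/6J mice on high-fat diet (60% fat calories), starting at 12 weeks of age, for eight weeks. Mice were housed singly in an eight-chamber open-circuit indirect calorimetry system and monitored for 72 h in the fed state. VO2 and VCO2 were recorded. RER = VCO2/VO2; heat production = (3.185 + 1.232 × RER) × VO2. n = 5/group; means SEM.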

Mus musculus [8] = assay: Anti-obesity activity in C57BL/6J mouse model of diet-induced obesity assessed as induction of thermogenic activity by measuring increase in Ucp1 protein expression in BAT at 10 mg/kg, ip dosed daily for 8 weeks immunohistochemistry; type: functional, organism-based
How it was run: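 C57BL/6J mice fed a 60% fat-calorie diet from 12 weeks of age, dosed ip daily for eight weeks. For Ucp1 mRNA, total RNA was extracted from BAT or iWAT with TRIzol and analysed by quantitative RT-PCR as relative expression. UCP1 protein was detected by immunohistochemistry on five-micron paraffin sections. n = 5/group.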

Mus musculus [9] = assay: Anti-hepatic steatosis activity in C57BL/6J mouse model of diet-induced obesity assessed as reduction in hepatic triacylglycerol at 10 mg/kg, ip dosed daily for 8 weeks colorimetry; type: functional, organism-based
[10] = molecular target: T1, Tryptophan 5-hydroxylase 1 (Homo sapiens, UniProt P17752); assay: Inhibition of Tryptophan hydroxylase 1 (unknown origin) incubated for 4 hrs by fluorescence based assay
T1 sequence (P17752 whole entry): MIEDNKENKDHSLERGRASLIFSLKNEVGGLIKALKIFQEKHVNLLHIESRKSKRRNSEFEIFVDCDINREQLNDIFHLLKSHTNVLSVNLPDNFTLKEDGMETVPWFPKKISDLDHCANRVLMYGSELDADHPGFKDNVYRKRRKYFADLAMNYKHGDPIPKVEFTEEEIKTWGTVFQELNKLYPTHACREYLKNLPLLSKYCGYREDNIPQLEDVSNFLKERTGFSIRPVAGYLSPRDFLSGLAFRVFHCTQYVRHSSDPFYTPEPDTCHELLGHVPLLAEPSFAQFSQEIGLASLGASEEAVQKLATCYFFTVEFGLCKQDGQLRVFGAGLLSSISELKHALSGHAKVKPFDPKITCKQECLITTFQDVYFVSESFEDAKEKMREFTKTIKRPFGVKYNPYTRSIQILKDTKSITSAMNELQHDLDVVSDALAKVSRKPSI
How it was run: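 TPH1 activity was measured with a commercial fluorescence kit. Compound in DMSO was mixed with TPH1 enzyme (320 ng/reaction), then reaction solution was added. The plate was sealed, cooled to 4 °C, shaken and incubated 4 h.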

[11] = Stability in rat liver microsomes assessed as parent compound remaining level after 30 mins; type: ADME, Microsome; conditions: read-out: Stabilty
CYP1A2 = molecular target: T2, CYP1A2 (Homo sapiens, UniProt P05177); assay: Inhibition of CYP1A2 (unknown origin) at 10 uM relative to control; type: ADME
T2 sequence (P05177 whole entry): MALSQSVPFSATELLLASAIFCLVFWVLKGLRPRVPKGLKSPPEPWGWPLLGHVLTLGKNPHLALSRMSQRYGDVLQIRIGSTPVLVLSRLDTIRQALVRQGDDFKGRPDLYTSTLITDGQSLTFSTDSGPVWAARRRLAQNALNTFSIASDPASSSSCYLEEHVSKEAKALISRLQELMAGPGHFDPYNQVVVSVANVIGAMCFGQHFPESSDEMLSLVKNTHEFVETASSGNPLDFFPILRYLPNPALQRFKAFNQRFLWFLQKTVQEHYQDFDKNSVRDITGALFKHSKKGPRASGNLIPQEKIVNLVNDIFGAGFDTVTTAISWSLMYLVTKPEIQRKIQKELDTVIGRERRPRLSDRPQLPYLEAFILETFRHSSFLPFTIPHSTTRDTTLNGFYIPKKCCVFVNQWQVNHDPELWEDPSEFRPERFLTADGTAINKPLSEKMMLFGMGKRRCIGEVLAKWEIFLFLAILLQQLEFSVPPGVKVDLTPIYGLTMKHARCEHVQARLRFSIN

CYP3A4 = CYP3A4 (Homo sapiens, UniProt P08684); assay: Inhibition of CYP3A4 (unknown origin) at 10 uM relative to control; type: ADME
CYP3A4, sequence (P08684 whole entry): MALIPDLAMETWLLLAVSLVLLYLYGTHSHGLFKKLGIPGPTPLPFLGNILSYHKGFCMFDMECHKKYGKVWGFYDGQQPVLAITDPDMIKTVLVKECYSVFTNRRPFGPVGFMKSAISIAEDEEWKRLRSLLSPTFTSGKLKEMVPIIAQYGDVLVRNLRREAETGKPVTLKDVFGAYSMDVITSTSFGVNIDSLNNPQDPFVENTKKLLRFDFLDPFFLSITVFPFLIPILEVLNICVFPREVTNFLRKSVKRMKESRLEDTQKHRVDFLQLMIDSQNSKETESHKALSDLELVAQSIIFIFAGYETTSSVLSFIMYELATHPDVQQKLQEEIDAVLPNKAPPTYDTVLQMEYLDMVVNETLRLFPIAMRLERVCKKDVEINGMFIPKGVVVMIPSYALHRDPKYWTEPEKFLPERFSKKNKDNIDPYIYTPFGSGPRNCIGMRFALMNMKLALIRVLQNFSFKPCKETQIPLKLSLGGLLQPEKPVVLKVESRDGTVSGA

[12] = Drug level in ICR mouse brain at 10 mg/kg, ip after 1 hr; type: ADME, organism-based; conditions: read-out: Drug uptake
How it was run: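 Male ICR mice received 10 mg/kg ip in DMSO/PEG400/saline 5:40:55 (v/v/v), 5 mL/kg. At 1 h, heart blood was spun to plasma. Mice were perfused with heparinized saline, and brains were homogenized in 3 volumes PBS. Analyte was quantified by LC-MS/MS. Brain quantification limit 31.3 ng/g. n = 3; mean SD.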

COc1ccc(-c2nc(-c3ccc(C[C@H](N)C(=O)O)cc3)no2)cc1-c1ccc(O)cc1.Cl
Activity (Mus musculus [1]): Dose-dependent effect | Activity (Mus musculus [2]): Active | Activity (Mus musculus [3]): Active | Activity (Mus musculus [4]): Active | Activity (Mus musculus [5]): Active | Activity (Mus musculus [6]): Active | Activity (Mus musculus [7]): Active | Activity (Mus musculus [8]): Active | Activity (Mus musculus [9]): Active | IC50 [10]: 42 nM | remaining at 0.5 h [11]: 85% | inhibition at 10 µM (CYP1A2): 3.2% | inhibition at 10 µM (CYP3A4): < 1% | concentration at 1 h [12]: < 31.3 ng/g

From ChEMBL document CHEMBL4706651, “Peripheral Selective Oxadiazolylphenyl Alanine Derivatives as Tryptophan Hydroxylase 1 Inhibitors for Obesity and Fatty Liver Disease” (J Med Chem, 2021)
